Laboratory results from ChEMBL document CHEMBL1833898, “Dual pro-drugs of 2'-C-methyl guanosine monophosphate as potent and selective inhibitors of hepatitis C virus” (Bioorg Med Chem Lett, 2011).
Calls of active or inactive are those of the source. The calls are words filed in the database; no cut-off is given here.

Tests used:
[1] = Cytotoxicity against human HuH7 cells; format: cell-based, Huh-7
[2] = system: Hepatitis C virus; assay: Antiviral activity against Hepatitis C virus subtype 1b replicon in by replicon assay in presence of adenosine deaminase inhibitor pentostatin; format: functional, organism-based; conditions: Hepacivirus hominis; genotype 1b
Outline: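 Genotype 1b replicon in HUH7 cells, 48 h compound exposure, run with and without the adenosine/adenylate deaminase inhibitor pentostatin.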

[3] = Stability of the compound assessed as half life by NMR analysis in presence of carboxypeptidase Y; format: ADME
Outline: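 Incubation with carboxypeptidase Y in acetone-d6 and Trizma buffer pH 7.6. 31P NMR spectra taken every 7 min over 14 h to follow loss of starting material and intermediate formation.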

[4] = system: Hepatitis C virus; assay: Antiviral activity against Hepatitis C virus subtype 1b replicon in human HuH7 cells after 48 hrs by subgenomic replicon assay; format: functional, organism-based, Hepacivirus hominis; conditions: genotype 1b, Huh-7, 48 h
[5] = Prodrug conversion of the compound after 24 hrs using UV spectroscopic analysis in presence of adenosine deaminase; format: ADME
Outline: (§1)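 Nucleoside at 44 μM (1 ml, phosphate buffer pH 7.4) with 30 μL adenosine deaminase solution. UV spectra taken at 1 min intervals for 30 min. Conversion judged by the spectrum matching 2'-C-methylguanosine. Reaction followed up to 24 h.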

[6] = Prodrug conversion of the compound using UV spectroscopic analysis in presence of adenosine deaminase; format: ADME; outline: as §1
[7] = system: Huh-7; assay: Prodrug stability in human HuH7 cell lysates assessed as monophosphate formation at pH 7.6 after every 1 hr for 11 hrs by NMR assay; format: ADME, cell-based, Lysate; conditions: huh-7, pH 7.6, 11 h
Outline: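 HuH7 cell lysate (10^7 cells) in acetone-d6 and Trizma buffer pH 7.6 at 37 °C. 31P NMR taken every 1 h for 11 h. Monophosphate identified by a signal at the shift of an authentic monophosphate.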

Row | Compound | EC50 [4] [µM] | Drug metabolism [5] | Drug metabolism [6] | CC50 [1] [µM] | Activity [2] | half-life [3] [h] | EC90 [4] [µM] | Drug metabolism [7]
1 | CCOc1nc(N)nc2c1ncn2[C@@H]1O[C@H](COP(=O)(N[C@@H](C)C(=O)OC(C)C)Oc2cccc3ccccc23)[C@@H](O)[C@@]1(C)O (stereo not given in full) | 0.14 |  |  | 40 | inactive | 4 |  | 
2 | CCOc1nc(N)nc2c1ncn2[C@@H]1O[C@H](COP(=O)(N[C@@H](C)C(=O)OCc2ccc(F)cc2F)Oc2cccc3ccccc23)[C@@H](O)[C@@]1(C)O (stereo not given in full) | 0.034 |  |  | 17 | inactive |  |  | 
3 | C[C@H](NP(=O)(OC[C@H]1O[C@@H](n2cnc3c(NCCc4ccccc4)nc(N)nc32)[C@](C)(O)[C@@H]1O)Oc1cccc2ccccc12)C(=O)OCC(C)(C)C (stereo not given in full) | 0.27 |  |  | 42 | inactive |  | 1.3 | 
4 | C[C@H](NP(=O)(OC[C@H]1O[C@@H](n2cnc3c(Cl)nc(N)nc32)[C@](C)(O)[C@@H]1O)Oc1cccc2ccccc12)C(=O)OCC(C)(C)C (stereo not given in full) | 0.012 |  |  | 16 | inactive |  | 0.028 | 
5 | C[C@H](NP(=O)(OC[C@H]1O[C@@H](n2cnc3c(NCc4ccccc4)nc(N)nc32)[C@](C)(O)[C@@H]1O)Oc1cccc2ccccc12)C(=O)OCC(C)(C)C (stereo not given in full) | 0.79 |  |  | 15 | inactive |  | 2.7 | 
6 | CCOc1nc(N)nc2c1ncn2[C@@H]1O[C@H](COP(=O)(N[C@@H](C)C(=O)OCC(C)(C)C)Oc2cccc3ccccc23)[C@@H](O)[C@@]1(C)O (stereo not given in full) | 0.008 |  |  | 10 | inactive |  | 0.032 | 
7 | C[C@@]1(O)[C@H](O)[C@@H](CO)O[C@H]1N1C=NC2C(=O)NC(N)=NC21 (stereo not given in full) |  |  | Active |  |  |  |  | 
8 | CCOc1nc(N)nc2c1ncn2[C@@H]1O[C@H](COP(=O)(N[C@H](C(=O)OCC(C)(C)C)C(C)C)Oc2cccc3ccccc23)[C@@H](O)[C@@]1(C)O (stereo not given in full) | 0.17 |  |  | 24 | inactive |  |  | 
9 | CNc1nc(N)nc2c1ncn2[C@@H]1O[C@H](COP(=O)(N[C@@H](C)C(=O)OCC(C)(C)C)Oc2cccc3ccccc23)[C@@H](O)[C@@]1(C)O (stereo not given in full) | 0.035 |  |  | 38 | inactive |  | 0.103 | 
10 | CSc1nc(N)nc2c1ncn2[C@@H]1O[C@H](COP(=O)(N[C@@H](C)C(=O)OCC(C)(C)C)Oc2cccc3ccccc23)[C@@H](O)[C@@]1(C)O (stereo not given in full) | 0.037 |  |  | 41 | inactive |  | 0.16 | 
11 | CCOc1nc(N)nc2c1ncn2[C@@H]1O[C@H](COP(=O)(N[C@@H](C)C(=O)O[C@@H](C)c2ccccc2)Oc2cccc3ccccc23)[C@@H](O)[C@@]1(C)O (stereo not given in full) | 0.085 |  |  | 12 | inactive |  |  | Active
12 | COc1nc(N)nc2c1ncn2[C@@H]1O[C@H](COP(=O)(N[C@@H](C)C(=O)OCC(C)(C)C)Oc2cccc3ccccc23)[C@@H](O)[C@@]1(C)O (stereo not given in full) [BMS-986094] |  |  |  |  | inactive |  | 0.038 | 
13 | CCOc1nc(N)nc2c1ncn2[C@@H]1O[C@H](COP(=O)(N[C@@H](C)C(=O)OC2CCCCO2)Oc2cccc3ccccc23)[C@@H](O)[C@@]1(C)O (stereo not given in full) | 0.08 |  |  | 47 | inactive |  |  | 
14 | C[C@@]1(O)[C@H](O)[C@@H](CO)O[C@H]1n1cnc2c(NCCc3ccccc3)nc(N)nc21 | 24 |  |  | > 100 |  |  |  | 
15 | COCCCOc1nc(N)nc2c1ncn2[C@@H]1O[C@H](COP(=O)(N[C@@H](C)C(=O)OCC(C)(C)C)Oc2cccc3ccccc23)[C@@H](O)[C@@]1(C)O (stereo not given in full) | 0.043 |  |  | 31 | inactive |  | 0.12 | 
16 | CCOc1nc(N)nc2c1ncn2[C@@H]1O[C@H](COP(=O)(N[C@@H](C)C(=O)OCc2ccccc2)Oc2cccc3ccccc23)[C@@H](O)[C@@]1(C)O (stereo not given in full) | 0.04 |  |  | 11 | inactive |  |  | 
17 | CC(C)Oc1nc(N)nc2c1ncn2[C@@H]1O[C@H](COP(=O)(N[C@@H](C)C(=O)OCC(C)(C)C)Oc2cccc3ccccc23)[C@@H](O)[C@@]1(C)O (stereo not given in full) | 0.023 |  |  | 11 | inactive |  | 0.065 | 

The next lines start with results.

Row | EC50 [4] [µM] | Drug metabolism [5] | Drug metabolism [6] | Compound | CC50 [1] [µM] | Activity [2] | half-life [3] [h] | EC90 [4] [µM] | Drug metabolism [7]
18 | 11 | Not Active |  | CSc1nc(N)nc2c1ncn2[C@@H]1O[C@H](CO)[C@@H](O)[C@@]1(C)O | > 100 |  |  |  | 
19 | 8.5 |  |  | C[C@@]1(O)[C@H](O)[C@@H](CO)O[C@H]1n1cnc2c(Cl)nc(N)nc21 | > 100 |  |  |  | 
20 | 12 |  |  | COCCCOc1nc(N)nc2c1ncn2[C@@H]1O[C@H](CO)[C@@H](O)[C@@]1(C)O | > 100 |  |  |  | 
21 | 30 |  |  | C[C@@]1(O)[C@H](O)[C@@H](CO)O[C@H]1n1cnc2c(NCc3ccccc3)nc(N)nc21 |  |  |  |  | 
22 | 13 | Not Active |  | CNc1nc(N)nc2c1ncn2[C@@H]1O[C@H](CO)[C@@H](O)[C@@]1(C)O | > 100 |  |  |  | 
23 | 4.6 |  |  | COc1nc(N)nc2c1ncn2[C@@H]1O[C@H](CO)[C@@H](O)[C@@]1(C)O [BETA-2'-C-METHYL-6-O-METHYL GUANOSINE] | > 100 |  |  |  | 
24 | 8.8 |  | Active | CCOc1nc(N)nc2c1ncn2[C@@H]1O[C@H](CO)[C@@H](O)[C@@]1(C)O | > 100 |  |  |  | 
25 | 9.3 |  |  | CC(C)Oc1nc(N)nc2c1ncn2[C@@H]1O[C@H](CO)[C@@H](O)[C@@]1(C)O | > 100 |  |  |  | 
